Among the data in PubChem BioAssay are growth inhibition values, retold here.

Values without a mark were called inactive. Activity calls are given as the source filed them.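 How the source made its calls: active means growth inhibition above a set limit, 3 SD over mean compound inhibition, in both replicates (cut at about 43% in these data); inconclusive means above the limit in only one replicate; inactive means at or below the limit in both replicates.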

The nature of the assay: S. cerevisiae growth inhibition in restrictive medium, OD615, pilot screen, restrictive growth control, yeast lifespan reduction project (AID 706). As to conditions: OD615, 48 h, at 10 µM, hits give high values. In outline:
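Assay system – genetically modified Saccharomyces cerevisiae, DeaD replicative lifespan assay strain · Medium – CSMM-D glucose medium · Doses – 10 µM compound, 0.25% DMSO · Times – 4 h pre-incubation, 48 h exposure at 30 °C · Signal – optical density at 615 nm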
For the compound `CCC(C)NC(=O)CCCCCn1c(=O)[nH]c2cc(OC)c(OC)cc2c1=O` (configuration not stated), the growth inhibition was -7.55%.

With `Cc1ccc(C(C(=O)NC2CCCC2)N2CCCCC2)cc1` (configuration not stated), the growth inhibition is -13.5%. In the case of `COc1ccccc1N1CCN(C(=O)c2ccc(Br)s2)CC1` it was -6.29%.

Take `Cc1cc(=O)[nH]c(Cc2ccc(OC(C)C)cc2)n1`: the growth inhibition was -15.4%. Under `Cc1ccc(-c2nnc3ccc(SC(C)C(=O)O)nn23)cc1` (configuration not stated) stands 60.9% (active); under `CSc1nnc(-c2ccco2)n1-c1ccccc1`, 6.08%; under `COc1ccc(C2CC(c3cccc(C)c3)n3nc(N)nc3N2)cc1` (configuration not stated), 9.63%. In the case of `O=C(COc1ccccc1F)c1ccc(O)cc1O` it was 3.7%. Under `O=C(C1CCN(S(=O)(=O)c2cccc3cccnc23)CC1)N1CCN(C2CCCC2)CC1` stands 7.92%; under `COc1ccc(N2C(=O)C3CCCN3C2c2ccccc2OC)cc1` (configuration not stated), -3.83%; under `O=S(=O)(Nc1ccc(-c2nc3cccnc3s2)cc1)c1cccs1`, -6.65%. For the compound `COc1cc(OC)c(C2CC(=O)N3CN(C)CSC3=C2C#N)cc1OC` (configuration not stated), the growth inhibition was 60% (active).

For `CCOCCn1c(SCc2ccc(C)cc2)nc2c1c(=O)[nH]c(=O)n2C`, the growth inhibition is 3.62%.

`CC1Oc2ccccc2C=C1C1/C(=C(/O)c2ccccc2)C(=O)C(=O)N1CCCN(C)C` (configuration not stated): the growth inhibition was 2.81%. Under `c1ccc2cc3[nH]c(CN4CCCCC4)nc3cc2c1` stands -13.4%; under `CCCCCOc1ccc(NC(=O)CCCC(=O)O)cc1`, 2.42%. In the case of `COc1cccc(NC(=O)CSc2nnc(-c3ccc(C)cc3)o2)c1` it was -11.9%.
